Data taken from ChEMBL document CHEMBL4382210, “Identification of novel benzothiopyranone compounds against Mycobacterium tuberculosis through scaffold morphing from benzothiazinones” (Eur J Med Chem, 2018).

Assays:
[1] = Half life in CD-1 mouse hepatocytes assessed per million cells at 1 uM incubated up to 120 mins by LC-MS/MS analysis; format: ADME, cell-based, Hepatocyte
How it was run: (§1)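 Pooled male CD-1 mouse or pooled human hepatocytes at 1 million cells/mL final, compound at 1 µM. Incubated at 37 °C in a CO2 incubator with shaking (~100 rpm). Samples taken at 0, 15, 30, 60, 90 and 120 min and quenched with cold ACN/MeOH containing internal standard. Parent compound remaining measured by LC-MS/MS.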

Cytochrome P450 1A2 = target: T1, Cytochrome P450 1A2 (Homo sapiens, UniProt P05177); test: Inhibition of CYP1A2 in human liver microsomes after 20 mins by LC-MS/MS analysis; format: ADME
T1 sequence (P05177 whole entry): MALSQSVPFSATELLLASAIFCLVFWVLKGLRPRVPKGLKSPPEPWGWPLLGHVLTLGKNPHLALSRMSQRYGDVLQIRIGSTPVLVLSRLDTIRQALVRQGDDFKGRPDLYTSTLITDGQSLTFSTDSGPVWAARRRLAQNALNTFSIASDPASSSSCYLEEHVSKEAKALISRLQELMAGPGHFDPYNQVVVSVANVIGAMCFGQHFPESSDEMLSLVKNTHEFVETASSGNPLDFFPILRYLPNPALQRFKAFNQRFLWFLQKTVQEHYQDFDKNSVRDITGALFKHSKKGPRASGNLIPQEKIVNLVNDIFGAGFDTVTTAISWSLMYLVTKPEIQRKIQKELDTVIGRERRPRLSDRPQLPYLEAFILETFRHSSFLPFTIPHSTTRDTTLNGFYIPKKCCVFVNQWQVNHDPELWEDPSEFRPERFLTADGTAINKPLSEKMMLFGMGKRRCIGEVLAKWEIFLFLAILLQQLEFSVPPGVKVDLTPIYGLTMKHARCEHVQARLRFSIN
How it was run: (§2)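 Compound at 0.1–50 µM incubated 20 min with human liver microsomes (0.2 mg/mL) and the CYP isoform, alongside isoform-specific probe substrates. Substrate remaining measured by LC-MS/MS at each concentration to derive IC50.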

[2] = test system: Mycobacterium tuberculosis; test: Antimicrobial activity against Mycobacterium tuberculosis H37Rv infected in BALB/C mouse assessed as bacterial burden in mouse lung at 100 mg/kg, po administered via gavage treated 5 times per week for 3 weeks starting from day 10 post infection (reference value: 7.102 +/- 0.152 log10CFU); format: functional
[3] = Acute toxicity in BALB/C mouse assessed as mouse survival at 2 g/kg, po administered as single dose measured during 7 days observation period; format: organism-based; conditions: in vivo, 2000 mg/kg, 168 h
How it was run: (§3)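 Female Balb/c mice (18–21 g), ten animals, given one oral dose of 2 g/kg. Survivors counted after 7 days of observation.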

[4] = Elimination half life in BALB/C mouse at 10 mg/kg, iv by LC/TSQ quantum access mass spectrometry; format: ADME, organism-based; conditions: in vivo, read-out: beta t1/2 (converted)
How it was run: (§4)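 Male Balb/c mice (22–23 g), three per route. Single dose of 25 mg/kg p.o. (2.5 mg/mL in 0.5% carboxymethyl cellulose + 0.5% Tween 80) or 10 mg/kg i.v. (2.0 mg/mL in 20% HP-β-CD with 4 mol/L HCl). Blood sampled 5, 15, 30 min, 1, 2, 4, 7, 24 h. Plasma extracted with acetonitrile plus terfenadine internal standard, then LC-MS/MS on a C18 column. F = (AUCpo×dose_iv)/(AUCiv×dose_po).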

[5] = Metabolic stability in CD-1 mouse liver microsomes assessed as parent compound remaining at 1 uM measured after 30 mins in presence of NADPH by LC-MS/MS analysis; format: ADME, Microsome; conditions: read-out: Stability
How it was run: (§5)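 Male CD-1 mouse or pooled human liver microsomes (1 mg/mL protein), compound at 1 µM, 37 °C. Reaction started with 1 mM NADPH and quenched with cold ACN/MeOH containing internal standard. Parent remaining measured by LC-MS/MS; the 30-min value is normalised to time zero.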

[6] = AUC (0 to infinity) in BALB/C mouse at 25 mg/kg, po by LC/TSQ quantum access mass spectrometry; format: ADME, organism-based; set-up: dose 25 mg/kg, time infinity, route oral; conditions: in vivo; how it was run: as §4
[7] = Intrinsic clearance in CD-1 mouse hepatocytes assessed per million cells at 1 uM incubated up to 120 mins by LC-MS/MS analysis; format: ADME, cell-based, Hepatocyte; conditions: read-out: CLH; how it was run: as §1
[8] = Elimination half life in BALB/C mouse at 25 mg/kg, po by LC/TSQ quantum access mass spectrometry; format: ADME, organism-based; conditions: in vivo, read-out: beta t1/2 (converted); how it was run: as §4
Cytochrome P450 3A4 = Cytochrome P450 3A4 (Homo sapiens, UniProt P08684); test: Inhibition of CYP3A4 in human liver microsomes after 20 mins by LC-MS/MS analysis; format: ADME; how it was run: as §2
[9] = Cmax in BALB/C mouse at 25 mg/kg, po by LC/TSQ quantum access mass spectrometry; format: ADME, organism-based; set-up: dose 25 mg/kg, route oral; conditions: in vivo; how it was run: as §4
[10] = Metabolic stability in human liver microsomes assessed as parent compound remaining at 1 uM measured after 30 mins in presence of NADPH by LC-MS/MS analysis; format: ADME, Microsome; conditions: read-out: Stability; how it was run: as §5
[11] = AUC (0 to 24 hrs) in BALB/C mouse at 25 mg/kg, po by LC/TSQ quantum access mass spectrometry; format: ADME, organism-based; set-up: time < 24 hr, dose 25 mg/kg, route oral; conditions: in vivo; how it was run: as §4
[12] = Selectivity index, ratio of IC50 for human HepG2 cells to MIC=>90 for Mycobacterium tuberculosis H37Rv; format: toxicity; conditions: read-out: Selectivity Index
[13] = Inhibition of Mycobacterium tuberculosis DprE1 expressed in Escherichia coli BL21(DE3) by fluorescence based assay
How it was run: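 Buffer: 50 mM Hepes pH 7.5, 100 mM NaCl, 1.5% DMSO, 100 µM Tween-20, 2 µM FAD, 50 µM resazurin. DprE1 (1 µM) with 1 mM FPR at 30 °C across inhibitor concentrations. Resorufin formation followed by fluorescence (ex 530/em 595 nm).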

[14] = Intrinsic clearance in human hepatocytes assessed per million cells at 1 uM incubated up to 120 mins by LC-MS/MS analysis; format: ADME, cell-based, Hepatocyte; conditions: read-out: CLH; how it was run: as §1
HepG2 = test: Cytotoxicity against human HepG2 cells assessed as reduction in cell viability after 48 hrs by MTT assay; format: cell-based; conditions: HepG2, 48 h
How it was run: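 Vero or HepG2 cells in RPMI1640 with 10% FBS at 37 °C, 5% CO2, seeded at 4×10^5 cells/mL. Threefold dilutions at 64–0.26 µg/mL final for 48 h. Cells then washed with HBSS, MTT added for 4 h, absorbance read at 492 nm. IC50 taken relative to untreated control.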

Cytochrome P450 2C19 = Cytochrome P450 2C19 (Homo sapiens, UniProt P33261); test: Inhibition of CYP2C19 in human liver microsomes after 20 mins by LC-MS/MS analysis; format: ADME; how it was run: as §2
[15] = Clearance in BALB/C mouse at 10 mg/kg, iv by LC/TSQ quantum access mass spectrometry; format: ADME, organism-based; conditions: in vivo; how it was run: as §4
[16] = Acute toxicity in po dosed BALB/C mouse assessed as mortality administered as single dose measured during 7 days observation period; format: organism-based; conditions: in vivo; how it was run: as §3
[17] = Half life in human hepatocytes assessed per million cells at 1 uM incubated up to 120 mins by LC-MS/MS analysis; format: ADME, cell-based, Hepatocyte; how it was run: as §1
[18] = AUC (0 to 24 hrs) in BALB/C mouse at 10 mg/kg, iv by LC/TSQ quantum access mass spectrometry; format: ADME, organism-based; set-up: time < 24 hr, dose 10 mg/kg, route intravenous; conditions: in vivo; how it was run: as §4

Sequence of Cytochrome P450 2C19 (P33261 whole entry): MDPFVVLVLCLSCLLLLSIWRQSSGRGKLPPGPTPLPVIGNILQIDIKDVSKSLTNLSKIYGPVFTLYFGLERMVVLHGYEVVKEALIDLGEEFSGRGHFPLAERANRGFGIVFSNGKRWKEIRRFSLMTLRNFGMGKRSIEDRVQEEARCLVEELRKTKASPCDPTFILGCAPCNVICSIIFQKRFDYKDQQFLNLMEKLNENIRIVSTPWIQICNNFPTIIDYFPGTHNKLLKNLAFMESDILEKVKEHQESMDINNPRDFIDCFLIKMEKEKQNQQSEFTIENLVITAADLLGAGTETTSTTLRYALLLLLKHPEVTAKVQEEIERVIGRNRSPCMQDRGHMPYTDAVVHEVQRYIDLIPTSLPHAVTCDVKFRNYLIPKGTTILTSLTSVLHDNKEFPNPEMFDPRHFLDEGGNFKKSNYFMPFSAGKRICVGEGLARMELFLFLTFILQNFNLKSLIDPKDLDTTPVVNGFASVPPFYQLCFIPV
Sequence of Cytochrome P450 3A4 (P08684 whole entry): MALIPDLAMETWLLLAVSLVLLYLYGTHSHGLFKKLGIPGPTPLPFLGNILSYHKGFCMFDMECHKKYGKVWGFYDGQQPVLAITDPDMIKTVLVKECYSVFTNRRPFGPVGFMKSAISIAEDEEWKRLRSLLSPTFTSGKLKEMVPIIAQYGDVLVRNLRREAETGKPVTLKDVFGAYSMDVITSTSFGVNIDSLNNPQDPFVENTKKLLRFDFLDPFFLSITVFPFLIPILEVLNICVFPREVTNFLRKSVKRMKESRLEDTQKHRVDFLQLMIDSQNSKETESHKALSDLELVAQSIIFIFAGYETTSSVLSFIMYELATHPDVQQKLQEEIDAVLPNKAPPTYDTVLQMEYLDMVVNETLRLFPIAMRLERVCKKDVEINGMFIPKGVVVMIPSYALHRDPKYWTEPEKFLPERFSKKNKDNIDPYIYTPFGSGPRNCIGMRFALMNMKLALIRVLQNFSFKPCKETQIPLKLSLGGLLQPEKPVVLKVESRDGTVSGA

## O=c1cc(N2CCN(CC3CCCCC3)CC2)sc2c([N+](=O)[O-])cc(C(F)(F)F)cc12
[1]
  half-life at 1 µM: 7.7 h
Cytochrome P450 1A2
  IC50: > 50 µM
[2]
  Activity: 1.678 log10CFU
[3]
  Activity: Non-Toxic
[4]
  half-life: 6.54 h
[5]
  remaining at 0.5 h, 1 µM: 61.5%
[6]
  AUC(0-inf): 1700 ng·h/mL
[7]
  hepatocyte CLint at 1 µM: 1.5 µL/min/1e6 cells
[8]
  half-life: 7.25 h
Cytochrome P450 3A4
  IC50: > 50 µM
[9]
  Cmax: 588 ng/mL
[10]
  remaining at 0.5 h, 1 µM: 66.7%
[11]
  AUC(0-t) at 24 h: 1580 ng·h/mL
[12]
  selectivity ratio: > 4000
[13]
  IC50: 4.53 µM
[14]
  hepatocyte CLint at 1 µM: 3.1 µL/min/1e6 cells
HepG2
  IC50: > 64 µg/mL
Cytochrome P450 2C19
  IC50: > 50 µM
[15]
  clearance: 32.3 mL/min/kg
[16]
  LD50 at 168 h: > 2000 mg/kg
[17]
  half-life at 1 µM: 3.73 h
[18]
  AUC(0-t) at 24 h: 4950 ng·h/mL
